Bioassay records: PubChem, The Scripps Research Institute Molecular Screening Center
CHO parental Ca: ATP-evoked calcium signal inhibitors, parental CHO, primary screen, counter-screen for OX1R antagonist project, cell-based, fluorescence, Fluo-8 calcium dye; actives 0.63% (n = 330,000); inhibition, % at 5.6 µM; parental CHO-K1, ATP-induced calcium, Fluo-8 fluorescence; AID 463079, 2010;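 active = inhibition above that plate's mean sample inhibition plus 3 SD, cut at about 26% in these data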
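Test system: untransfected parental CHO cell line. Compound: one dose, 5.6 µM nominal. Detection: intracellular calcium via Fluo-8 no-wash fluorescent dye. Measure: % inhibition. Benchmarks: ATP-challenged DMSO wells low, unchallenged DMSO wells high.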
OX1R antag-1: antagonists of human orexin 1 receptor (OX1R); actives 1.8% (n = 330,000); OX1R-expressing cells, FRET antagonist read-out; inhibition, % at 6.6 µM; in the data active = inhibition mostly above about 38%, no sharp cut-off; inactive = mostly below about 40%
Target sequence (O43613 whole entry, looked up): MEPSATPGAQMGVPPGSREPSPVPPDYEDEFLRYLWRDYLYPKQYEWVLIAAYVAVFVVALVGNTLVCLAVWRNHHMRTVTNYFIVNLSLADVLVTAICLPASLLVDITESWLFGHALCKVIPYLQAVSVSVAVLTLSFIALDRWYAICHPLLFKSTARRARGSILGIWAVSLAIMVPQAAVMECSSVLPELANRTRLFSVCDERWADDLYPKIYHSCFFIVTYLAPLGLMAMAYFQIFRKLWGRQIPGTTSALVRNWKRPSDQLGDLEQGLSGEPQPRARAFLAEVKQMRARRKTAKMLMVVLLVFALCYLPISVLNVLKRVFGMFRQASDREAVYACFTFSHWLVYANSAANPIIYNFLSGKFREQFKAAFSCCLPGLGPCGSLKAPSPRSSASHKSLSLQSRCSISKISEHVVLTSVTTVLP
TAAR1 antagonist: human TAAR1 antagonists, primary screen, Fluo-8 calcium fluorescence, CHO RD-HGA16 cells; actives 1.5% (n = 360,000); inhibition, % at 3 µM; AID 624466, 2012; antagonist;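 active = inhibition above a per-plate cutoff, the mean inhibition of test compounds on that plate plus 3 SD, cut at about 49% in these data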
Target sequence (Q96RJ0 whole entry, looked up): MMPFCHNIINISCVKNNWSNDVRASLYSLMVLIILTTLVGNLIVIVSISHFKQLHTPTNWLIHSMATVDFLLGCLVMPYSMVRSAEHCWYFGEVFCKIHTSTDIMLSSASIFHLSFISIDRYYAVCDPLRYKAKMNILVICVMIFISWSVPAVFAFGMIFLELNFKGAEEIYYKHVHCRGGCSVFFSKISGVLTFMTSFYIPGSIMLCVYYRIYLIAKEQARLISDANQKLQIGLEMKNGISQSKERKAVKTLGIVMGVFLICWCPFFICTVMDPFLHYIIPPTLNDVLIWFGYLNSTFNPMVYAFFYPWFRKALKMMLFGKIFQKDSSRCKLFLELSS
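Test system: CHO RD-HGA16 cells bearing hTAAR1 | Reagent: β-PEA, EC80 | Compound dosing: 3 µM, single point | Schedule: Dye loading 75 min at 37 °C, then 30 min room temperature | Signal: Calcium fluorescence with Fluo-8 | Evaluation: Percent inhibition of PEA-evoked calcium signal, max/basal emission ratio | Control set: DMSO-only wells and EC80 β-PEA-stimulated wells | Repeats: Singlicate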
OX1R antag-2: OX1R (HCRTR1) antagonists, primary screen, fluorescence, CHO/OX1R cells, Fluo-8 calcium, orexin A; actives 0.43% (n = 330,000); Orexin/Hypocretin receptor type 1 (Homo sapiens), O43613; AID 434989, 2010; inhibition, % at 5 µM; Fluo-8 calcium fluorescence;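 active = inhibition above its plate's threshold, mean inhibition of all tested compounds on the plate plus 3 SD, cut at about 37% in these data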
TAAR1 agonist: human TAAR1 agonists, primary screen, Fluo-8 calcium fluorescence, CHO RD-HGA16 cells; Trace amine-associated receptor 1 (Homo sapiens), Q96RJ0; vehicle wells 0%, saturating PEA agonist 100%; activation, % at 3 µM; actives 0.99% (n = 360,000); AID 624467, 2012;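 active = activation above the mean activation of all test compounds in the run plus 3 SD, cut at about 38% in these data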
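Test system: RD-HGA16 (CHO) cells co-expressing Gα16 and hTAAR1; dosing: one-point dosing at 3 µM (nominal); timing: 17-24 h seeding, 75 min 37 °C dye, 30 min RT; signal: kinetic Fluo-8 calcium fluorescence; read-out basis: % activation relative to PEA EC100 response; controls: DMSO and PEA EC100; replicates: n 1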
TAAR1 nonsel count: nonselective antagonists in TAAR1 counter-screen cells, counter-screen for hTAAR1 antagonist project, cell-based, fluorescence, calcium. shares compounds with TAAR1 antagonist. counterscreen cell line, antagonist mode. actives 77% (n = 2,400). inhibition, % at 3 µM; in the data active = inhibition above about 22%;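 note: CHO-Ga16 host cells stimulated with ATP at an EC80 level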
TAAR1 antag conf: human TAAR1 antagonists, retest of hits, confirmation, cell-based, fluorescence; inhibition, % at 3 µM; TAAR1-expressing cells, fluorescence antagonist read-out; shares compounds with TAAR1 antagonist; actives 40% (n = 2,400); in the data active = inhibition above about 49%;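 note: CHO-Ga16 host cells challenged with agonist PEA near its EC80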
Ga16 nonsel ag: calcium activation in Ga16-expressing cells, counter-screen for TAAR1 antagonist project, cell-based, fluorescence; shares compounds with TAAR1 antagonist; agonist counterscreen; activation, % at 3 µM; actives 18% (n = 2,400); AID 651953, 2012; in the data active = activation above about 12%
TAAR1 ag count: TAAR1 activation by candidate antagonists – cell-based, fluorescence, counter-screen for TAAR1 antagonist project; activation, % at 3 µM; actives 2% (n = 2,400); hTAAR1 cell line, agonist mode; shares compounds with TAAR1 antagonist; AID 651955, 2012; in the data active = activation above about 37%;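 note: CHO cells stably expressing TAAR1 with calcium dye readout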
Large screens that a line does not name were inactive (follow-up assays come after a bar, where shown). Most compounds without a hit are left out; they make up all but 3.9% or so of the library.

CCC(=O)N1CCN(c2ccc(-n3c(=O)ccc4cnc5ccc(-c6cnc7ccccc7c6)cc5c43)cc2C(F)(F)F)CC1	TAAR1 antagonist 50.3 (no result: CHO parental Ca, OX1R antag-1, OX1R antag-2) | TAAR1 nonsel count inactive | TAAR1 antag conf inactive | Ga16 nonsel ag inactive | TAAR1 ag count inactive
CN(C)C(=O)COC(=O)c1ccccc1OCC(=O)Nc1ccc(SC(F)F)cc1	TAAR1 antagonist 64 | TAAR1 nonsel count 32 | TAAR1 antag conf 51 | Ga16 nonsel ag inactive | TAAR1 ag count inactive
OC(c1cccc(Cl)c1)c1ncc(-c2cccc(C(F)(F)F)c2)[nH]1 (stereo unspecified)	none (no result: CHO parental Ca, OX1R antag-1, OX1R antag-2)
Cc1cc(N)n2ncc(-c3ccccc3)c2n1	none
O=C(CSc1nnnn1C1CCCC1)NCCc1ccccc1	TAAR1 antagonist 55.0 | TAAR1 nonsel count inactive | TAAR1 antag conf 72.6 | Ga16 nonsel ag inactive | TAAR1 ag count 52.3
CC(C)(C)OC(=O)N1CCC2CCN(S(C)(=O)=O)CC21 (stereo unspecified)	none (no result: CHO parental Ca, OX1R antag-1, OX1R antag-2)
CCOC(=O)/C(=C\c1ccc(N2CCC(c3ccccc3)=N2)cc1)C(C)=O	none (no result: CHO parental Ca, OX1R antag-1, OX1R antag-2)
CCCNC(=O)C1(C)CCN(C(=O)c2cccnc2Oc2ccccc2)C1 (stereo unspecified)	none (no result: CHO parental Ca, OX1R antag-1, OX1R antag-2)
CS(=O)(=O)c1ccc2nc(NC(=O)c3ccccc3Cl)sc2c1	none (no result: CHO parental Ca, OX1R antag-1, OX1R antag-2)
CN(C)CCNC(=O)c1cccc(-c2cnc3c(NC=O)cc(/C=C/c4ccccc4)cn23)c1	none (no result: CHO parental Ca, OX1R antag-1, OX1R antag-2)
CCCN(C(=O)CSCc1ccc(C)cc1)c1c(N)n(Cc2ccccc2)c(=O)[nH]c1=O	none (no result: CHO parental Ca, OX1R antag-1, OX1R antag-2)
CCCn1c(SCC(=O)c2c(C)[nH]c(C)c2C(=O)OCC)nc2ccccc21	TAAR1 antagonist 49.3 | TAAR1 nonsel count inactive | TAAR1 antag conf inactive | Ga16 nonsel ag inactive | TAAR1 ag count inactive
O=C(NC1(Cc2ccccc2)CCN(CCCc2ccccc2)C1=O)c1ccccc1 (stereo unspecified)	TAAR1 antagonist 66 | TAAR1 nonsel count 26 | TAAR1 antag conf inactive | Ga16 nonsel ag inactive | TAAR1 ag count inactive
CC(C)(C)N1C(=O)c2ccc(C(=O)Nc3nccs3)cc2C1=O	TAAR1 antagonist 49.1 | TAAR1 nonsel count inactive | TAAR1 antag conf inactive | Ga16 nonsel ag inactive | TAAR1 ag count inactive
O=C(Nc1ccc(N2CCN(C(=O)c3ccccc3)CC2)c(Cl)c1)c1ccc(Br)o1	TAAR1 antagonist 69 | TAAR1 nonsel count 35 | TAAR1 antag conf inactive | Ga16 nonsel ag inactive | TAAR1 ag count inactive
CC(C)(C)OC(=O)NCc1ccc(CNC(=O)c2nc[nH]c2C(=O)N2CCN(C(=O)OC(C)(C)C)CC2)cc1	TAAR1 antagonist 61.0 | TAAR1 nonsel count 35.1 | TAAR1 antag conf 52.4 | Ga16 nonsel ag 16.3 | TAAR1 ag count inactive
COc1ccc(N(CC(=O)NCCSc2ccccn2)S(=O)(=O)c2ccccc2)c(OC)c1	OX1R antag-1 45.5, TAAR1 antagonist 50.1 | TAAR1 nonsel count 26.7 | TAAR1 antag conf inactive | Ga16 nonsel ag inactive | TAAR1 ag count inactive
O=C(Nc1ccc(S(=O)(=O)N2CCCCC2c2cccnc2)cc1)c1ccccc1F (stereo unspecified)	TAAR1 antagonist 56.3 | TAAR1 nonsel count 27.2 | TAAR1 antag conf inactive | Ga16 nonsel ag inactive | TAAR1 ag count inactive
COc1cc(C(=O)OCc2csc(CC(=O)Nc3cc(C)ccc3C)n2)ccc1OC(F)F	TAAR1 antagonist 65.5 (no result: CHO parental Ca, OX1R antag-1, OX1R antag-2) | TAAR1 nonsel count 41.8 | TAAR1 antag conf 52.6 | Ga16 nonsel ag inactive | TAAR1 ag count inactive
O=[N+]([O-])c1ccc(C=CC=Cc2ccccc2)cc1	none (no result: CHO parental Ca, OX1R antag-1, OX1R antag-2)
COc1cccc(C2=NCCc3cc4c(cc32)OCO4)c1OC	none
O=CNc1cc(-c2cccc(F)c2)cn2c(-c3ccc(F)c(Cl)c3)cnc12	none (no result: CHO parental Ca, OX1R antag-1, OX1R antag-2)
CC1=C(C(=O)N(C(C)C)C(C)C)CC(CC(=O)NC2CCCC2)C(=O)N1Cc1ccc(C(C)(C)C)cc1 (stereo unspecified)	none (no result: CHO parental Ca, OX1R antag-1, OX1R antag-2)
Cc1[nH]c2ccccc2c1CC(=O)Nc1ccc(Nc2cccnc2)c(-c2ccc(OC(F)(F)F)cc2)c1	none (no result: CHO parental Ca, OX1R antag-1, OX1R antag-2)
Cc1ccc2c(c1)C(=O)C(=O)N2Cc1ccc(Br)cc1	TAAR1 antagonist 82.0 | TAAR1 nonsel count inactive | TAAR1 antag conf inactive | Ga16 nonsel ag inactive | TAAR1 ag count inactive
CN(C1CCCCC1)S(=O)(=O)c1ccc(S(=O)(=O)N(CC(=O)Nc2ccccc2)C2CC2)cc1	TAAR1 antagonist 58 | TAAR1 nonsel count 26 | TAAR1 antag conf inactive | Ga16 nonsel ag inactive | TAAR1 ag count inactive
O=C(CCC(=O)Nc1ccc(F)cc1)N/N=C/c1ccc(Br)cc1	TAAR1 antagonist 53.4 | TAAR1 nonsel count inactive | TAAR1 antag conf inactive | Ga16 nonsel ag inactive | TAAR1 ag count inactive
COc1ccc(CCNC(=O)C(=O)NCC2CCCN2S(=O)(=O)c2ccc(OC)cc2)cc1 (stereo unspecified)	TAAR1 antagonist 74 | TAAR1 nonsel count 29 | TAAR1 antag conf 57 | Ga16 nonsel ag 14 | TAAR1 ag count inactive
CN(CC(=O)Nc1cccc(F)c1)CC(=O)Nc1cccc(S(=O)(=O)N2CCCCCC2)c1	TAAR1 antagonist 60.5 | TAAR1 nonsel count inactive | TAAR1 antag conf inactive | Ga16 nonsel ag 12.4 | TAAR1 ag count inactive
COc1ccc(OC)c(C(O)c2ncc(-c3ccccc3OC)[nH]2)c1 (stereo unspecified)	none (no result: CHO parental Ca, OX1R antag-1, OX1R antag-2)
O=C(c1cc(-c2ccncc2)nc2ccccc12)N1CCN(c2ccccc2O)CC1	TAAR1 antagonist 60 | TAAR1 nonsel count 29 | TAAR1 antag conf inactive | Ga16 nonsel ag inactive | TAAR1 ag count inactive
CCc1ccc(S(=O)(=O)Nc2ccc(O)c3c(=O)cc(-c4ccccc4Cl)oc23)cc1	TAAR1 antagonist 60.6 | TAAR1 nonsel count inactive | TAAR1 antag conf inactive | Ga16 nonsel ag inactive | TAAR1 ag count inactive
Cc1cccc(OCC(=O)Nc2cccc(-c3nnc(-c4ccccc4)o3)c2)c1C	TAAR1 antagonist 68.7 | TAAR1 nonsel count 32.1 | TAAR1 antag conf 60.5 | Ga16 nonsel ag inactive | TAAR1 ag count inactive
CCOC(=O)c1c(NC(=O)C2CCCN2S(=O)(=O)c2cccc3nsnc23)sc(C)c1C (stereo unspecified)	none (no result: CHO parental Ca, OX1R antag-1, OX1R antag-2)
